# pKi: −log10 of the molar value. The source made the active and inactive calls. No cut-off for these calls is given here.
# Key:
# [1] = tested on: Pseudomonas aeruginosa; test: Antibacterial activity against Pseudomonas aeruginosa by broth dilution method; type: functional
# How it was run: (§1)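 Compounds and reference drugs were dissolved as stocks in 50% DMSO–water, then serially diluted twofold with culture medium, with bacterial inoculum added […], and the MIC was determined. Only compounds that gave a growth-inhibition zone in a prior agar cup diffusion screen went on to this broth dilution test.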
# [2] = tested on: Staphylococcus epidermidis; test: Antibacterial activity against Staphylococcus epidermidis by broth dilution method; type: functional; how it was run: as §1
# [3] = tested on: Saccharomyces cerevisiae; test: Antifungal activity against Saccharomyces cerevisiae by agar cup diffusion method; type: functional, organism-based
# [4] = tested on: Aspergillus niger; test: Antifungal activity against Aspergillus niger by agar cup diffusion method; type: functional, organism-based
# [5] = tested on: Rhizopus arrhizus; test: Antifungal activity against Rhizopus oryzae by agar cup diffusion method; type: functional, organism-based
# [6] = tested on: Klebsiella pneumoniae; test: Antibacterial activity against Klebsiella pneumoniae by broth dilution method; type: functional; how it was run: as §1
# [7] = tested on: Staphylococcus aureus; test: Antibacterial activity against Staphylococcus aureus by broth dilution method; type: functional; how it was run: as §1
# [8] = tested on: Escherichia coli; test: Antibacterial activity against Escherichia coli by broth dilution method; type: functional; how it was run: as §1
# [9] = tested on: Candida albicans; test: Antifungal activity against Candida albicans by agar cup diffusion method; type: functional, organism-based
# [10] = tested on: Bacillus subtilis; test: Antibacterial activity against Bacillus subtilis by broth dilution method; type: functional; how it was run: as §1
# [11] = Inhibition of bovine N-acetyl-beta-D-glucosaminidase; design: species or system Bos taurus
SMILES,MIC [1] [µg/mL],MIC [2] [µg/mL],MIC [6] [µg/mL],MIC [7] [µg/mL],MIC [8] [µg/mL],MIC [10] [µg/mL],pKi [11],Activity [3],Activity [4],Activity [5],Activity [9]
OC[C@@H](O)[C@@H](O)[C@@H](O)[C@H](O)c1nc(-c2ccccc2)c(-c2ccccc2)n1Cc1ccccc1,75,75,75,75,75,75,,inactive,inactive,inactive,inactive
CC(=O)N[C@H]1c2nc(CC(=O)O)cn2[C@H](CO)[C@H](O)[C@@H]1O [NAGSTATIN],,,,,,,8.40,,,,
CC1(C)OC(c2nc(-c3ccccc3)c(-c3ccccc3)n2Cc2ccccc2)[C@H]([C@@H](O)[C@H]2COC(C)(C)O2)O1 (some centres not stated),37.5,150,75,75,75,75,,inactive,inactive,inactive,inactive
CN[C@@H]1[C@H](O[C@H]2[C@H](O[C@H]3[C@H](O)[C@@H](O)[C@H](N=C(N)N)[C@@H](O)[C@@H]3N=C(N)N)O[C@@H](C)[C@]2(O)C=O)O[C@@H](CO)[C@H](O)[C@H]1O (stereo in doubt) [STREPTOMYCIN],3.12,1.56,3.12,1.56,2.35,6.25,,,,,
CC1(C)O[C@H]2O[C@H](c3nc(-c4ccccc4)c(-c4ccccc4)n3Cc3ccccc3)[C@H](O)[C@H]2O1,37.5,150,75,150,150,150,,inactive,inactive,inactive,inactive

# Now from value to molecule, other results behind:
MIC [1] [µg/mL],MIC [2] [µg/mL],MIC [6] [µg/mL],MIC [7] [µg/mL],MIC [8] [µg/mL],MIC [10] [µg/mL],pKi [11],SMILES,Activity [3],Activity [4],Activity [5],Activity [9]
150,75,75,150,75,150,,Cc1ccc(-n2c([C@H]3COC(C)(C)O3)nc(-c3ccccc3)c2-c2ccccc2)cc1,inactive,inactive,inactive,inactive
37.5,75,150,150,75,150,,Cc1cccc(-n2c(C3OC(C)(C)O[C@H]3[C@@H](O)[C@H]3COC(C)(C)O3)nc(-c3ccccc3)c2-c2ccccc2)c1 (some centres not stated),inactive,inactive,inactive,inactive
75,150,75,150,75,150,,CC1(C)OC(c2nc(-c3ccccc3)c(-c3ccccc3)n2-c2ccc(F)cc2)[C@H]([C@@H](O)[C@H]2COC(C)(C)O2)O1 (some centres not stated),inactive,inactive,inactive,inactive
75,75,75,37.5,75,37.5,,Cc1ccc(-n2c([C@H]3O[C@@H]4OC(C)(C)O[C@@H]4[C@H]4OC(C)(C)O[C@H]43)nc(-c3ccccc3)c2-c2ccccc2)cc1,inactive,inactive,inactive,inactive
75,150,75,75,75,75,,Cc1ccc(-n2c(C3OC(C)(C)O[C@H]3[C@@H](O)[C@H]3COC(C)(C)O3)nc(-c3ccccc3)c2-c2ccccc2)cc1 (some centres not stated),inactive,inactive,inactive,inactive
37.5,75,75,75,37.5,75,,CC1(C)OC[C@H](c2nc(-c3ccccc3)c(-c3ccccc3)n2-c2ccc(F)cc2)O1,inactive,inactive,inactive,inactive

# Source: ChEMBL document CHEMBL1143111, “Synthesis and antimicrobial activity of novel C-linked imidazole glycoconjugates” (Bioorg Med Chem Lett, 2008)
